According to ChEMBL document CHEMBL1146374, “Clubbed triazoles: a novel approach to antitubercular drugs” (Eur J Med Chem, 2007):

Assays:
[1] = Cytotoxicity against Vero-C1008 cells at 6.25 to 50 ug/ml; type: cell-based; conditions: chlorocebus sabaeus
Summary of the method: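 Vero-C-1008 cells were exposed to compounds at several concentrations across 6.25–50 µg/ml. Cytotoxicity was read out by neutral red uptake.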

[2] = test system: Mycobacterium tuberculosis; assay: Antituberculosis activity against Mycobacterium tuberculosis H37Rv by Microplate Alamar Blue Assay; type: functional
Summary of the method: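 MIC against M. tuberculosis H37Rv (ATCC 27294) in BACTEC 12B medium by broth microdilution (MABA). Primary actives were retested at lower concentrations. MIC is the lowest concentration giving a […] fluorescence reduction versus controls. Fluorescent compounds were run in the BACTEC 460 radiometric system. Rifampin was the reference.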

Staphylococcus aureus = assay: Antibacterial activity against Staphylococcus aureus at 50 to 100 uM after 24 hrs by well diffusion method; type: functional
Summary of the method: (§1)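 Agar well diffusion: nutrient agar plates with 10 mm wells cut by sterile cork borer; 24-h subcultured bacteria swabbed onto the plates from nutrient broth. Compounds were dissolved in chloroform and added to wells at […]. Gentamycin served as the standard antibiotic.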

Pseudomonas aeruginosa = assay: Antibacterial activity against Pseudomonas aeruginosa at 50 to 100 uM after 24 hrs by well diffusion method; type: functional; summary of the method: as §1
Escherichia coli = assay: Antibacterial activity against Escherichia coli at 50 to 100 uM after 24 hrs by well diffusion method; type: functional; summary of the method: as §1
Salmonella typhi = assay: Antibacterial activity against Salmonella typhi at 50 to 100 uM after 24 hrs by well diffusion method; type: functional, Salmonella enterica subsp. enterica serovar Typhi
Summary of the method: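 Agar well diffusion on nutrient agar plates; wells cut with a 10 mm sterile cork borer. Plates swabbed with 24-h subcultured bacteria from nutrient broth. Compounds dissolved in chloroform and added to wells at a range of concentrations. Gentamycin was the standard.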

Compound | Activity [1] | MIC [2] | zone of inhibition (Staphylococcus aureus) | zone of inhibition (Pseudomonas aeruginosa) | zone of inhibition (Escherichia coli) | Inhibition (Salmonella typhi) | inhibition (Staphylococcus aureus) | inhibition (Pseudomonas aeruginosa) | inhibition (Escherichia coli) | inhibition (Salmonella typhi; Salmonella enterica subsp. enterica serovar Typhi)
O=C(Nc1nc(Cc2nnc(S)n2NC(=O)c2ccccc2)cs1)c1ccccc1 | Non-toxic | < 6.25 µg/mL | 16 mm | 10 mm | 10 mm | 18% |  |  |  | 
COC(=O)CSc1nnc(Cc2csc(NC(C)=O)n2)n1NC(=O)c1ccccc1 | Non-toxic | < 6.25 µg/mL | 22 mm | 11 mm | 24 mm | 24% |  |  |  | 
O=C(CSc1nnc(Cc2csc(NC(=O)CCl)n2)n1NC(=O)c1ccccc1)NNC(=O)c1ccccc1 | Non-toxic | < 6.25 µg/mL |  |  |  |  |  |  |  | 
O=C(O)CCNc1nc(Cc2nnc(SCSc3nnc(Cc4csc(NCCC(=O)O)n4)n3NC(=O)c3ccccc3)n2NC(=O)c2ccccc2)cs1 | Non-toxic | < 6.25 µg/mL | 18 mm | 16 mm | 10 mm | 12% |  |  |  | 
GENTAMICIN |  |  |  |  |  |  | 34% | 35% | 31% | 30%
Nn1c(S)nnc1CSc1nnc(Cc2csc(NC(=O)CCl)n2)n1NC(=O)c1ccccc1 | Non-toxic | < 6.25 µg/mL | 12 mm | 10 mm | 10 mm | 14% |  |  |  | 
CC(=O)NNC(=O)CSc1nnc(Cc2csc(NCCC(=O)O)n2)n1NC(=O)c1ccccc1 | Non-toxic | < 6.25 µg/mL |  |  |  |  |  |  |  | 
Nn1c(S)nnc1CSc1nnc(Cc2csc(NCCC(=O)O)n2)n1NC(=O)c1ccccc1 | Non-toxic | < 6.25 µg/mL | 14 mm | 11 mm | 18 mm | 12% |  |  |  | 
CC(=O)NNC(=O)CSc1nnc(Cc2csc(NC(=O)CCl)n2)n1NC(=O)c1ccccc1 | Non-toxic | < 6.25 µg/mL | 24 mm | 10 mm | 14 mm | 14% |  |  |  | 
O=C(CCl)NNC(=O)CSc1nnc(Cc2csc(NC(=O)c3ccccc3)n2)n1NC(=O)c1ccccc1 | Non-toxic | < 6.25 µg/mL |  |  |  |  |  |  |  | 
O=C(CCl)Nc1nc(Cc2nnc(S)n2NC(=O)c2ccccc2)cs1 | Non-toxic | < 6.25 µg/mL | 20 mm | 20 mm | 18 mm | 14% |  |  |  | 
CC(=O)Nc1nc(Cc2nnc(S)n2NC(=O)c2ccccc2)cs1 | Non-toxic | < 6.25 µg/mL | 16 mm | 16 mm | 20 mm | 16% |  |  |  | 
O=C(CCl)NNC(=O)CSc1nnc(Cc2csc(NC(=O)CCl)n2)n1NC(=O)c1ccccc1 | Non-toxic | < 6.25 µg/mL |  |  |  |  |  |  |  | 
COC(=O)CSc1nnc(Cc2csc(NCCC(=O)O)n2)n1NC(=O)c1ccccc1 | Non-toxic | < 6.25 µg/mL | 16 mm | 18 mm | 12 mm | 12% |  |  |  | 
COC(=O)CSc1nnc(Cc2csc(NC(=O)c3ccccc3)n2)n1NC(=O)c1ccccc1 | Non-toxic | < 6.25 µg/mL | 22 mm | 22 mm | 20 mm | 20% |  |  |  | 
CC(=O)Nc1nc(Cc2nnc(SCC(=O)NNC(=O)c3ccccc3)n2NC(=O)c2ccccc2)cs1 | Non-toxic | < 6.25 µg/mL |  |  |  |  |  |  |  | 
CC(=O)Nc1nc(Cc2nnc(SCC(=O)NNC(=O)CCl)n2NC(=O)c2ccccc2)cs1 | Non-toxic | < 6.25 µg/mL |  |  |  |  |  |  |  | 

Compound | Activity [1] | MIC [2] | zone of inhibition (Staphylococcus aureus) | zone of inhibition (Pseudomonas aeruginosa) | zone of inhibition (Escherichia coli) | Inhibition (Salmonella typhi) | inhibition (Staphylococcus aureus) | inhibition (Pseudomonas aeruginosa) | inhibition (Escherichia coli) | inhibition (Salmonella typhi; Salmonella enterica subsp. enterica serovar Typhi)
CC(=O)NNC(=O)CSc1nnc(Cc2csc(NC(=O)c3ccccc3)n2)n1NC(=O)c1ccccc1 | Non-toxic | < 6.25 µg/mL |  |  |  |  |  |  |  | 
CC(=O)Nc1nc(Cc2nnc(SCSc3nnc(Cc4csc(NC(C)=O)n4)n3NC(=O)c3ccccc3)n2NC(=O)c2ccccc2)cs1 | Non-toxic | < 6.25 µg/mL | 16 mm | 16 mm | 12 mm | 12% |  |  |  | 
COC(=O)CSc1nnc(Cc2csc(NC(=O)CCl)n2)n1NC(=O)c1ccccc1 | Non-toxic | < 6.25 µg/mL | 24 mm | 22 mm | 20 mm | 18% |  |  |  | 
O=C(O)CCNc1nc(Cc2nnc(S)n2NC(=O)c2ccccc2)cs1 | Non-toxic | < 6.25 µg/mL | 11 mm | 17 mm | 15 mm | 22% |  |  |  | 
Nn1c(S)nnc1Cc1csc(NCCC(=O)O)n1 | Non-toxic | < 6.25 µg/mL | 25 mm | 22 mm | 20 mm | 16% |  |  |  | 
CC(=O)Nc1nc(Cc2nnc(SCc3nnc(S)n3N)n2NC(=O)c2ccccc2)cs1 | Non-toxic | < 6.25 µg/mL | 14 mm | 16 mm | 12 mm | 18% |  |  |  | 
O=C(O)CCNc1nc(Cc2nnc(SCC(=O)NNC(=O)c3ccccc3)n2NC(=O)c2ccccc2)cs1 | Non-toxic | < 6.25 µg/mL |  |  |  |  |  |  |  | 
O=C(Nc1nc(Cc2nnc(SCSc3nnc(Cc4csc(NC(=O)c5ccccc5)n4)n3NC(=O)c3ccccc3)n2NC(=O)c2ccccc2)cs1)c1ccccc1 | Non-toxic | < 6.25 µg/mL | 11 mm | 24 mm | 16 mm | 12% |  |  |  | 
Nn1c(S)nnc1CSc1nnc(Cc2csc(NC(=O)c3ccccc3)n2)n1NC(=O)c1ccccc1 | Non-toxic | < 6.25 µg/mL | 12 mm | 18 mm | 18 mm | 14% |  |  |  | 
N#CCSc1nnc(Cc2csc(NC(=O)CCl)n2)n1NC(=O)c1ccccc1 | Non-toxic | < 6.25 µg/mL | 20 mm | 16 mm | 10 mm | 10% |  |  |  | 
Nn1c(S)nnc1Cc1csc(NC(=O)CCl)n1 | Non-toxic | < 6.25 µg/mL | 18 mm | 17 mm | 14 mm | 12% |  |  |  | 
Nn1c(S)nnc1Cc1csc(NC(=O)c2ccccc2)n1 | Non-toxic | < 6.25 µg/mL | 22 mm | 20 mm | 18 mm | 14% |  |  |  | 
CC(=O)NNC(=O)CSc1nnc(Cc2csc(NC(C)=O)n2)n1NC(=O)c1ccccc1 | Non-toxic | < 6.25 µg/mL | 21 mm | 18 mm | 10 mm | 18% |  |  |  | 
O=C(CSc1nnc(Cc2csc(NC(=O)c3ccccc3)n2)n1NC(=O)c1ccccc1)NNC(=O)c1ccccc1 | Non-toxic | < 6.25 µg/mL |  |  |  |  |  |  |  | 
N#CCSc1nnc(Cc2csc(NCCC(=O)O)n2)n1NC(=O)c1ccccc1 | Non-toxic | < 6.25 µg/mL | 26 mm | 24 mm | 20 mm | 20% |  |  |  | 
O=C(O)CCNc1nc(Cc2nnc(SCC(=O)NNC(=O)CCl)n2NC(=O)c2ccccc2)cs1 | Non-toxic | < 6.25 µg/mL |  |  |  |  |  |  |  | 
